pIC50: −log10 of the molar value. Active and inactive are the calls of the source. No cut-off for these calls is given here.
Experiments:
[1] = molecular target: Glutamate NMDA receptor; assay: (§1) Binding affinity against PCP binding site associated with N-methyl-D-aspartate glutamate receptor from rat synaptic plasma membrane(SPM) determined using [3H]TCP as radioligand.
Method in brief: (§2)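 Crude rat brain synaptic plasma membranes (cerebellum removed, extensively washed) were used in 5 mM Tris-HCl pH 7.4. [3H]TCP at 5 nM final was incubated with ~0.2 mg membranes for 60 min at 23 °C. Nonspecific binding was defined with cold phencyclidine. Samples were filtered on GF/B pre-soaked in 0.5% PEI, washed with 5 mM Tris pH 7.7 and counted.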

[2] = molecular target: Glutamate [NMDA] receptor; assay: (§3) Binding affinity against dextromethorpin binding site associated with N-methyl-D-aspartate glutamate receptor from guinea pig mitochondrial pellet P2 determined using [3H]1 as radioligand.; format: protein-complex assay, Cavia porcellus
Method in brief: (§4)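 Guinea pig brain crude mitochondrial P2 fraction (11500g pellet, De Robertis-based) was used in Tris-HCl pH 7.4. [3H]dextromethorphan at 5 nM final was incubated with ~0.3 mg tissue for 20 min at 23 °C, with displacer at 10^-9–10^-5 M. Nonspecific binding was defined with 100 µM unlabelled ligand. Samples were filtered on GF/B and counted by scintillation.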

[3] = molecular target: T1, Glutamate NMDA receptor (Rattus norvegicus) (UniProt P35439+Q00959+Q00960+Q00961+Q62645+Q8VHN2+Q9R1M7); assay: Binding affinity against PCP binding site associated with N-methyl-D-aspartate glutamate receptor from rat synaptic plasma membrane(SPM) determined using [3H]TCP as radioligand; settings: concentration not given here; method in brief: as §2
[4] = molecular target: Glutamate NMDA receptor; assay: Binding affinity against dextromethorpin binding site of N-methyl-D-aspartate glutamate receptor from rat brain using [3H]1
Method in brief: (§5)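 Rat brain membranes were the 100000g pellet of the 1000g supernatant, in 50 mM Tris-HCl pH 7.4. [3H]dextromethorphan (5 nM final) was incubated with ~0.3 mg membranes for 20 min at 23 °C, with displacer at 10^-9–10^-5 M. Nonspecific binding was defined with 100 µM unlabelled ligand. Samples were filtered on GF/B in cold Tris/choline chloride/Triton wash and counted by scintillation.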

[5] = molecular target: Glutamate [NMDA] receptor; assay: Inhibition of [3H]1 binding to dextromethorpin binding site of guinea pig microsomal pellet P3 N-methyl-D-aspartate glutamate receptor; parameters: species or system Cavia porcellus
Method in brief: (§6)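 Guinea pig brain microsomal P3 fraction (100000g, 60 min pellet) was used in Tris-HCl pH 7.4. [3H]dextromethorphan at 5 nM final was incubated with ~0.5 mg tissue for 20 min at 23 °C, with displacer at 10^-9–10^-5 M. Nonspecific binding was defined with 100 µM unlabelled ligand. Samples were filtered on GF/B in cold Tris/choline chloride/Triton buffer and counted.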

[6] = tested on: Glutamate NMDA receptor; assay: Binding affinity against glycine binding site of N-methyl-D-aspartate glutamate receptor from rat synaptic plasma membrane(SPM) using [3H]glycine; NA = No effect
[7] = tested on: Rattus norvegicus; assay: Anticonvulsant activity in rat supramaximal electroshock (MES) test within a dose range of 15-60 mg/kg administered subcutaneously; format: functional; settings: sc
Method in brief: (§7)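 The compound was given sc in freshly diluted normal saline at 1-2 mL/kg across the stated dose range, with vehicle-injected controls. MES protection was scored 30 min post-dose, with n = 10 rats. ED50 was derived from the dose-response and reported with 95% confidence limits, in mg/kg and µmol/kg.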

[8] = tested on: Rattus norvegicus; assay: Anticonvulsant activity in rat supramaximal electroshock (MES) test within a dose range of 15-60 mg/kg.; format: functional; method in brief: as §7
[9] = tested on: Rattus norvegicus; assay: Anticonvulsant activity in rat supramaximal electroshock (MES) test expressed as % rats protected at a dose of 10 and 25 mg/kg.; format: functional
Method in brief: (§8)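 Rats were given the compound sc in freshly diluted normal saline (DMSO or HCl-assisted dissolution for some compounds) at 1-2 mL/kg. Vehicle-injected controls were run. Rats were tested at 30 min after injection. The read-out is the % of rats protected from convulsion in the MES test at the stated doses, with n = 10 rats.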

[10] = molecular target: Glutamate [NMDA] receptor; assay: Binding affinity against dextromethorpin binding site associated with N-methyl-D-aspartate glutamate receptor from guinea pig mitochondriall pellet P2 determined using [3H]1 as radioligand.; format: protein-complex assay, Cavia porcellus; method in brief: as §4
[11] = tested on: Glutamate NMDA receptor; assay: (§9) Binding affinity against glycine binding site associated with N-methyl-D-aspartate glutamate receptor from rat synaptic plasma membrane(SPM) determined using [3H]glycine as radioligand.;NA = No effect
[12] = tested on: Rattus norvegicus; assay: Anticonvulsant activity in rat supramaximal electroshock (MES) test expressed as % rats protected at a dose of 2.5-10 mg/kg.; format: functional; method in brief: as §8
[13] = molecular target: T2, Glutamate [NMDA] receptor (Homo sapiens) (UniProt Q05586+Q12879+Q13224+O15399+O60391+Q14957+Q8TCU5); assay: Binding affinity against dextromethorpin binding site associated with N-methyl-D-aspartate glutamate receptor from guinea pig microsomal pellet P3 determined using [3H]1 as radioligand.; settings: Cavia porcellus; target entry is the homologue from another species; concentration not given here; method in brief: as §6
[14] = molecular target: T2, Glutamate [NMDA] receptor (Homo sapiens); assay: as §3; format: functional; settings: Cavia porcellus; target entry is the homologue from another species; concentration not given here; method in brief: as §4
[15] = molecular target: T1, Glutamate NMDA receptor (Rattus norvegicus); assay: Binding affinity against dextromethorpin binding site associated with N-methyl-D-aspartate glutamate receptor from rat brain determined using [3H]1 as radioligand.; settings: concentration not given here; method in brief: as §5
[16] = molecular target: T1, Glutamate NMDA receptor (Rattus norvegicus); assay: as §9
[17] = tested on: Rattus norvegicus; assay: Anticonvulsant activity in rat supramaximal electroshock (MES) test expressed as % rats protected at a dose of 2.5-50 mg/kg.; format: functional; method in brief: as §8
[18] = tested on: Rattus norvegicus; assay: Anticonvulsant activity in rat supramaximal electroshock (MES) test expressed as % rats protected at a dose of 15-60 mg/kg.; format: functional; method in brief: as §8
[19] = tested on: Rattus norvegicus; assay: Anticonvulsant activity in rat supramaximal electroshock (MES) test expressed as % rats protected at a dose of 25-50 mg/kg.; format: functional; method in brief: as §8
[20] = tested on: Rattus norvegicus; assay: Anticonvulsant activity in rat supramaximal electroshock (MES) test expressed as % rats protected at a dose of 5-40 mg/kg.; format: functional; method in brief: as §8
[21] = molecular target: T2, Glutamate [NMDA] receptor (Homo sapiens); settings: Cavia porcellus; 10e-5 M
[22] = molecular target: T2, Glutamate [NMDA] receptor (Homo sapiens); settings: Cavia porcellus; Plasma; 10e-5 M
[23] = molecular target: T1, Glutamate NMDA receptor (Rattus norvegicus); settings: 10e-5 M
[24] = tested on: Rattus norvegicus; assay: Anticonvulsant activity was determined in rat supramaximal electroshock (MES) test within a dose range of 15-60 mg/kg after (sc) administration; format: functional; method in brief: as §7
[25] = tested on: Rattus norvegicus; assay: Anticonvulsant activity in rat supramaximal electroshock (MES) test expressed as % rats protected at a dose of 12.5-50 mg/kg.; format: functional; method in brief: as §8
[26] = molecular target: T1, Glutamate NMDA receptor (Rattus norvegicus); assay: as §1; method in brief: as §2
[27] = tested on: Rattus norvegicus; assay: Anticonvulsant activity in rat supramaximal electroshock (MES) test expressed as % rats protected at a dose of 40 mg/kg.; format: functional; method in brief: as §8
[28] = tested on: Rattus norvegicus; assay: Anticonvulsant activity in rat supramaximal electroshock (MES) test expressed as % rats protected at a dose of 25-100 mg/kg.; format: functional; method in brief: as §8
[29] = molecular target: T1, Glutamate NMDA receptor (Rattus norvegicus); assay: as §1; settings: concentration not given here
Method in brief: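 Rat brain (minus cerebellum) crude synaptic plasma membranes, washed repeatedly in 5 mM Tris-HCl pH 7.4; about 0.2 mg incubated with 5 nM [3H]TCP for 60 min at 23 °C, 0.5 mL final volume. Displacers tested at 10^-9–10^-5 M; cold PCP defines nonspecific binding. Bound ligand collected by filtration on PEI-soaked GF/B filters and counted by scintillation.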

[30] = molecular target: Glutamate [NMDA] receptor; assay: Binding affinity against dextromethorpin binding site associated with N-methyl-D-aspartate glutamate receptor from guinea pig microsomal pellet (P3) using [3H]1 as radioligand.; parameters: species or system Cavia porcellus; method in brief: as §6
[31] = molecular target: Glutamate NMDA receptor; assay: Binding affinity against dextromethorpin binding site associated with N-methyl-D-aspartate glutamate receptor from rat brain using [3H]1 as radioligand.; method in brief: as §5
[32] = tested on: Glutamate NMDA receptor; assay: Binding affinity against glycine binding site associated with N-methyl-D-aspartate glutamate receptor from rat synaptic plasma membrane using [3H]glycine as radioligand.
[33] = tested on: Rattus norvegicus; assay: Anticonvulsant activity in rat supramaximal electroshock (MES) test expressed as % rats protected at a dose of 50 mg/kg.; format: functional; method in brief: as §8
[34] = molecular target: T1, Glutamate NMDA receptor (Rattus norvegicus); assay: Binding affinity against PCP binding site associated with N-methyl-D-aspartate glutamate receptor from rat synaptic plasma membrane(SPM) determined using [3H]TCP as radioligand.;NA = No effect; settings: concentration not given here; method in brief: as §2
[35] = tested on: Rattus norvegicus; assay: Anticonvulsant activity in rat supramaximal electroshock (MES) test expressed as % rats protected at a dose of 1.25-10 mg/kg.; format: functional; method in brief: as §8

| SMILES | pIC50 [2] | pIC50 [4] | pIC50 [5] | IC50 [6] | ED50 [8] [µmol/kg] | other results |
| --- | --- | --- | --- | --- | --- | --- |
| c1ccc(C2(N3CCCCC3)CCCCC2)cc1 [PHENCYCLIDINE] |  |  |  |  |  | pIC50 [1]: 6.74 |
| CCOc1ccc2c(c1)C13CCCCC1C(C2)N(C)CC3 (centres undefined) | 7.05 | 6.38 | 6.89 | Not Active | 17.4 | inhibition [3]: 75%; ED50 [7]: 5.6 mg/kg; Protection [9]: 90% |
| CN1CC[C@]23CCCC[C@H]2[C@H]1Cc1ccc(O)cc13 [LEVORPHANOL] |  | 5.11 | 5.57 |  | 12 | pIC50 [1]: 5.92; pIC50 [10]: 5.60; IC50 [11]: Not Active; ED50 [7]: 5 mg/kg; Protection [12]: 90% |
| CN1CCC23CCCCC2C1Cc1ccc(Oc2nc(-c4ccccc4)nc4ccccc24)cc13 (centres undefined) |  |  |  |  |  | inhibition [13]: 50%; inhibition [14]: 25%; inhibition [15]: 19%; inhibition [16]: inactive; Protection [17]: 10% |
| COc1ccc2c(c1)C13CCCCC1C(C2)N(C)CC3 (stereo not drawn) [RACEMETHORPHAN] | 6.62 |  | 6.31 | Not Active | 109 | ED50 [7]: 38 mg/kg; Protection [18]: 70% |
| CN1CCC23CCCCC2C1Cc1ccc(Cl)cc13 (centres undefined) | 6.43 | 5.96 | 6.68 | Not Active |  | pIC50 [1]: 5.26; Protection [19]: 10% |
| CCCCOc1ccc2c(c1)C13CCCCC1C(C2)N(C)CC3 (centres undefined) | 6.80 | 5.82 | 7.00 | Not Active |  | inhibition [3]: 58%; Protection [20]: 40% |
| C[C@]12N[C@H](Cc3ccccc31)c1ccccc12 |  |  |  |  |  | inhibition [21]: 19%; inhibition [22]: 20%; inhibition [23]: 42% |
| CN1CCC23CCCCC2C1Cc1ccc(N)cc13 (centres undefined) | 5.19 |  | 5.36 | Not Active | 76 | pIC50 [1]: 5.11; inhibition [15]: 45%; ED50 [24]: 25 mg/kg; Protection [25]: 100% |
| CN(C)c1ccc2c(c1)C13CCCCC1C(C2)N(C)CC3 (centres undefined) | 6.17 | 5.36 | 5.96 | Not Active |  | inhibition [26]: 45 µM; Protection [27]: 40% |
| CN1CCC23CCCCC2C1Cc1ccc(N=C=S)cc13 (centres undefined) | 6.36 | 5.82 | 6.77 | Not Active |  | inhibition ([26]; concentration not given here): 60%; Protection [19]: 0% |
| CN1CCC23CCCCC2C1Cc1ccccc13 (centres undefined) | 5.77 | 5.89 | 6.00 | Not Active |  | inhibition ([26]; concentration not given here): 53%; Protection [28]: 0% |
| CN(C)CCCN1c2ccccc2Sc2ccc(Cl)cc21 [CHLORPROMAZINE] | 5.96 | 5.89 | 6.22 | Not Active |  | inhibition [29]: 25% |
| CNc1ccc2c(c1)C13CCCCC1C(C2)N(C)CC3 (centres undefined) | 6.32 | 5.44 | 5.89 | Not Active |  | inhibition ([26]; concentration not given here): 43%; Protection [28]: 0% |
| CN1CCC23CCCCC2C1Cc1ccc(OCc2ccccc2)cc13 (centres undefined) | 6.57 |  |  |  |  | pIC50 [30]: 6.82; inhibition ([26]; concentration not given here): 39%; pIC50 [31]: 5.51; IC50 [32]: Not Active; Protection [33]: 30% |
| CC(C)Oc1ccc2c(c1)C13CCCCC1C(C2)N(C)CC3 (centres undefined) | 6.82 | 6.06 | 6.92 | Not Active | 9.4 | inhibition [34]: 59%; ED50 [7]: 3.9 mg/kg; Protection [35]: 90% |
